Published values from different studies.
Lines come from different studies, so protocols differ.
Target: Serine/threonine-protein kinase Nek1 (NEK1, Homo sapiens, UniProt Q96PY6)
Residues used in one study (Q96PY6 1-1258): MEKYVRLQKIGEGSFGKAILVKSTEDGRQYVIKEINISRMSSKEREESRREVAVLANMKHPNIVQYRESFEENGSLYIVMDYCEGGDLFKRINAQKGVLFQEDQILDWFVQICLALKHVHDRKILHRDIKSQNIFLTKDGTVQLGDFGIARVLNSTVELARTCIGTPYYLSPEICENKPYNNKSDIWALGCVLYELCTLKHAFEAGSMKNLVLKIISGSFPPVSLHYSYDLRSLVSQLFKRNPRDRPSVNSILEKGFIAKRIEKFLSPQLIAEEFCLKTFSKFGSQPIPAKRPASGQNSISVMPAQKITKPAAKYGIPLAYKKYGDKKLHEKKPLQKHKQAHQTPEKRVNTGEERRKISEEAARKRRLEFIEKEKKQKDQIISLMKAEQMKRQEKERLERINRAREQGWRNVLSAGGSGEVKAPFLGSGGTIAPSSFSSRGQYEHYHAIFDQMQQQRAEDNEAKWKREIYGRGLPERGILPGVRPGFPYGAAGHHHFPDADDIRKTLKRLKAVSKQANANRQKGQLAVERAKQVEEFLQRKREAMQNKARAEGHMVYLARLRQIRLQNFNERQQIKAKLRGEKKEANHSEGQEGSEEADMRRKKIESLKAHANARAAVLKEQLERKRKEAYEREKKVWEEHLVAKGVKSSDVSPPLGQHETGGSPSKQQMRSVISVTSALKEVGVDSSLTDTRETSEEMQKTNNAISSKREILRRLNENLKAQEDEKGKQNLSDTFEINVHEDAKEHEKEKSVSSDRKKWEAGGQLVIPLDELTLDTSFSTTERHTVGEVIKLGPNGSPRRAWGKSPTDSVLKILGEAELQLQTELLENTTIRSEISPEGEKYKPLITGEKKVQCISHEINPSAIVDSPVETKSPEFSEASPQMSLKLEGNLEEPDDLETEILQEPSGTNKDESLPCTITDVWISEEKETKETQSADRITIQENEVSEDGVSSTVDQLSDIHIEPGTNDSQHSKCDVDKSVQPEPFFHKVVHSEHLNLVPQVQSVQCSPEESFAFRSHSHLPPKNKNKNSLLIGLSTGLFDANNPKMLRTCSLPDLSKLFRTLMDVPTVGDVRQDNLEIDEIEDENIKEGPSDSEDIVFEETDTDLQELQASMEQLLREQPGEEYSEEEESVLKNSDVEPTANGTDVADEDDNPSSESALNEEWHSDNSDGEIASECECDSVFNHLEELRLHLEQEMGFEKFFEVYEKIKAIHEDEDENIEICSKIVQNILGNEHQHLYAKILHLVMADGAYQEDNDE

SMILES | effect on | technique | concentration | remaining binding [%]
CN(C)c1nccc(-c2cnc3ncccn23)n1 | binding |  | 1 µM | 100
CCC(=O)N[C@H]1CC[C@@H](C(=O)N(C)c2ccc(-c3nc4ccccc4o3)cc2)C1 | cell-free assay | competition with immobilised ligand | 1 µM | 100
COc1cnc(Nc2cccc(S(N)(=O)=O)c2)nc1N1CCN(c2ccccc2)C(=O)C1 | binding | competition with immobilised ligand | 1 µM | 100
C=CC(=O)N1CCC(C(=O)NCC(=O)N2CCN(c3nc(-c4cnc(N)nc4C(F)F)nc(N4CCOCC4)n3)CC2)CC1 | binding | competition with immobilised ligand | 1 µM | 96
FC(F)(F)Oc1cccc(-c2cnc3ccc(-c4ccncc4)nn23)c1 | cell-free assay | competition with immobilised ligand | 5 µM | 78
CN(c1nccc(-c2cnn3ncccc23)n1)C1CC1 | binding |  | 1 µM | 100
COc1ncc2cc3ccccc3nc2c1C#N | cell-free assay | competition with immobilised ligand | 5 µM | 100
O=C(NCC1CCOCC1)c1n[nH]cc1NC(=O)c1c(F)cccc1F | binding | competition with immobilised ligand | 1 µM | 100
Cn1cc(Cl)c2c(Oc3c(F)cc(Nc4cc(Cl)nc(N)n4)cc3F)ccnc21 | cell-free assay | competition with immobilised ligand | 0.1 µM | 100
N[C@@H]1CCN(c2nccc(-c3cnn4ncccc34)n2)C1 | binding |  | 1 µM | 100
Cc1cnc(Nc2ccc(C(=O)N3CCC(N4CCCC4)CC3)cc2)nc1-c1cc2ccccc2s1 | binding | competition with immobilised ligand | 1 µM | 18
O=C(N[C@H]1CCCCC/C=C\C2C[C@@]2(C(=O)O)NC(=O)[C@@H]2C[C@@H](Oc3ccncc3)CN2C1=O)OC1CCCC1 (stereo partly shown) | binding | competition with immobilised ligand | 1 µM | 100
O=C(c1ccc(Nc2nccc(-c3cc4ccccc4s3)n2)cc1)N1CCC(N2CCCC2)CC1 | binding | competition with immobilised ligand | 1 µM | 31
NS(=O)(=O)c1cc(NC(=O)C2(c3ccccc3Cl)CC2)ccc1Oc1cccc(Cl)c1 | cell-free assay | competition with immobilised ligand | 1 µM | 100
CN(CCCC(F)(F)F)c1nccc(-c2cnn3ncccc23)n1 | binding |  | 1 µM | 100
Cn1nc(C(=O)NCc2ccc(C(=O)O)cc2)cc1-c1ccc2[nH]ccc2c1 | cell-free assay | competition with immobilised ligand | 0.1 µM | 100
C[C@@H]1CCN(c2nccc(-c3cnn4ncccc34)n2)C1 | binding |  | 1 µM | 100
Nc1ncc2c(n1)-c1c([nH]c3ccc(C#CC4CC4)cc13)CCCC2 | binding | competition with immobilised ligand | 1 µM | 100
Cc1cnn2ncc(-c3ccnc(N(C)C)n3)c2c1 | binding |  | 1 µM | 100
CS(=O)(=O)NCC[C@H](NC(=O)c1cncc2c1cnn2-c1ccc(F)cc1)c1ccnc(S(C)(=O)=O)c1 | cell-free assay | competition with immobilised ligand | 1 µM | 45
O=C(NCCCN1CCOCC1)c1ccc(Nc2nccc(-c3cc4ccccc4s3)n2)cc1 | binding | competition with immobilised ligand | 1 µM | 72
F[C@@H]1CCN(c2nccc(-c3cnn4ncccc34)n2)C1 | binding |  | 1 µM | 100
